Source: ChEMBL document CHEMBL1148717, “Design, synthesis, and biological evaluation of Plasmodium falciparum lactate dehydrogenase inhibitors” (J Med Chem, 2007)

Legend:
[1] = biological target: T1, Malate dehydrogenase (Plasmodium falciparum, UniProt Q6VVP7); test: Inhibition of Plasmodium falciparum MDH
T1 sequence (Q6VVP7 whole entry): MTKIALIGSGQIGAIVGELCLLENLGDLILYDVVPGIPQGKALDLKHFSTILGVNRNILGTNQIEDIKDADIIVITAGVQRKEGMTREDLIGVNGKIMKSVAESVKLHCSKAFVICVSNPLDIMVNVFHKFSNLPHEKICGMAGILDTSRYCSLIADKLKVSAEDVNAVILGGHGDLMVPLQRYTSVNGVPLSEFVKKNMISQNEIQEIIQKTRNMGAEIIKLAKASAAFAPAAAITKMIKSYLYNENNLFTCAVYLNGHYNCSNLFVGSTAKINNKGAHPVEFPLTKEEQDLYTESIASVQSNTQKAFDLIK
In short: (§1)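 Recombinant P. falciparum LDH and MDH, bovine heart LDH, and porcine heart mitochondrial and cytosolic MDH were each assayed in 50 mM potassium phosphate (pH 7.0) with 200 µM pyruvate. Reactions were started with 250 µM NADH, and the fall in A340 was followed for 5 min at 25 °C. Compounds were first screened at 50 and 100 µg/mL. Those giving over 50% inhibition at 50 µg/mL were retested for IC50.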

[2] = biological target: T2, Malate dehydrogenase, cytoplasmic (Sus scrofa, UniProt P11708); test: Inhibition of pig cytosolic MDH; in short: as §1
T2 sequence (P11708 whole entry): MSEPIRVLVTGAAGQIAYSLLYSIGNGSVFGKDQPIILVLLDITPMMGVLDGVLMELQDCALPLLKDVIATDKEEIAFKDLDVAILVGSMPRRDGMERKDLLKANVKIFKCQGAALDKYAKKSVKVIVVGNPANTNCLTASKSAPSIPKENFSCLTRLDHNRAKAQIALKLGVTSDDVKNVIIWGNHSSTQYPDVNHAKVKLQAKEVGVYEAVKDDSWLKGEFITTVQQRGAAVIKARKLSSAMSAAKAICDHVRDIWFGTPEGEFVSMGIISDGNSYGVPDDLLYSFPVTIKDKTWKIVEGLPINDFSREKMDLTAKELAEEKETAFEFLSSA

[3] = biological target: T3, Malate dehydrogenase, mitochondrial (Sus scrofa, UniProt P00346); test: Inhibition of pig heart mitochondrial MDH; in short: as §1
T3 sequence (P00346 whole entry): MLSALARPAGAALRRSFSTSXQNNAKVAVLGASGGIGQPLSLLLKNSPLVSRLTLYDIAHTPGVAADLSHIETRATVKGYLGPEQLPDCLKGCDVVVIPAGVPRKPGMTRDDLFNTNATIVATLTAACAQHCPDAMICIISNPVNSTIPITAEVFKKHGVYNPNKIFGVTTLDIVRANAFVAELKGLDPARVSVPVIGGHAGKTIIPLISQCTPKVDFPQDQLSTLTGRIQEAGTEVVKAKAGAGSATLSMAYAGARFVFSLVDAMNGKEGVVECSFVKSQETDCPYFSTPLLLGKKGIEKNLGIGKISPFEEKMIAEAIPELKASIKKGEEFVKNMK

[4] = biological target: Lactate dehydrogenase (Plasmodium falciparum, UniProt Q0PJ46); test: Inhibition of Plasmodium falciparum LDH; in short: as §1
[5] = Inhibition of bovine heart LDH; design: species or system Bos taurus
[6] = Selectivity for Plasmodium falciparum LDH over bovine heart LDH

Lactate dehydrogenase, sequence (Q0PJ46 whole entry): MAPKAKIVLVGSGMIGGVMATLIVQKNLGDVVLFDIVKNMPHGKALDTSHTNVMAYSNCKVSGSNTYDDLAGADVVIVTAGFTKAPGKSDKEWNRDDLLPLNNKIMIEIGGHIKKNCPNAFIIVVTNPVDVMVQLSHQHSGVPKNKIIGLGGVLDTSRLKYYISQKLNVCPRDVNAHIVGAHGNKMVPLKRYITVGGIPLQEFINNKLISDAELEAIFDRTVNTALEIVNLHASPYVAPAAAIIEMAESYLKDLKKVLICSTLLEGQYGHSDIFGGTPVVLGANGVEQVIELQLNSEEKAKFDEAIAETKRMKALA

IC50 ([1]; read-out: IC50) [µM] | IC50 ([2]; read-out: IC50) [µM] | IC50 [3] [µM] | IC50 ([4]; read-out: IC50) [µM] | IC50 ([5]; read-out: IC50) [µM] | IC50 [2] | IC50 [1] | IC50 [4] | IC50 [5] | Ratio IC50 [6] | SMILES
48.3 | > 232 | 64 | 87.3 | – | – | – | – | – | – | COc1cc(COc2cc(O)c3c(=O)cc(C(=O)O)oc3c2)ccc1NC(=O)C(=O)O
2.66 | 6.31 | 0.39 | 1.75 | 11.4 | – | – | – | – | – | COc1ccc(CNC(=O)c2cc(=O)c3c(O)cc(OCCc4ccc(NC(=O)C(=O)O)c(OC)c4)cc3o2)cc1
> 241 | – | 96.7 | > 241 | – | Not Active | – | – | – | – | O=C(O)C(=O)Nc1ccc(CCOc2cc(O)c3c(=O)cc(C(=O)O)oc3c2)cc1
– | 13.6 | 17.1 | – | – | – | Not Active | Not Active | Not Active | – | N#Cc1cc(CCOc2cc(O)c3c(=O)cc(C(=O)O)oc3c2)ccc1NC(=O)C(=O)O
6.76 | 4.88 | 2.72 | 3.13 | > 187 | – | – | – | – | 59 | COc1ccc(CNC(=O)c2cc(=O)c3c(O)cc(OCCc4ccc(NC(=O)C(=O)O)cc4)cc3o2)cc1
> 2000 | > 2000 | > 2000 | 92.5 | – | – | – | – | – | – | NC(=O)C(=O)O [OXAMATE]
86.9 | 10.9 | 5.91 | 8.25 | > 179 | – | – | – | – | 22 | COc1ccc(CNC(=O)c2cc(=O)c3c(O)cc(OCCc4ccc(NC(=O)C(=O)O)c(C#N)c4)cc3o2)cc1
> 225 | – | > 225 | 191 | – | Not Active | – | – | – | – | COc1cc(CCOc2cc(O)c3c(=O)cc(C(=O)O)oc3c2)ccc1NC(=O)C(=O)O

SMILES | IC50 ([1]; read-out: IC50) [µM] | IC50 ([2]; read-out: IC50) [µM] | IC50 [3] [µM] | IC50 ([4]; read-out: IC50) [µM] | IC50 ([5]; read-out: IC50) [µM] | IC50 [2] | IC50 [1] | IC50 [4] | IC50 [5] | Ratio IC50 [6]
Cc1cc2c(C(C)C)c(O)c(O)c(C=O)c2c(O)c1-c1c(C)cc2c(C(C)C)c(O)c(O)c(C=O)c2c1O [GOSSYPOL] | 2.03 | 5.8 | 2.8 | 2.64 | 9.54 | – | – | – | – | –
